Assay results as given in ChEMBL document CHEMBL3745617 (J Med Chem, 2015).
Active and inactive are the calls of the source. The rule behind the calls is not given here.

Tests used:
[1] = biological target: Tyrosine-protein kinase Blk (Homo sapiens) (UniProt P51451); assay: Inhibition of BLK (unknown origin) expressed in BaF3 cells assessed as inhibition of cell proliferation after 72 hrs by CelltiterGlo assay; type: cell-based
[2] = biological target: T1, Mast/stem cell growth factor receptor Kit (Homo sapiens, UniProt P10721); assay: Inhibition of c-KIT (unknown origin) expressed in BaF3 cells assessed as inhibition of cell proliferation after 72 hrs by CelltiterGlo assay; type: cell-based
[3] = biological target: Hepatocyte growth factor receptor (Homo sapiens) (UniProt P08581); assay: Inhibition of MET (unknown origin) expressed in BaF3 cells assessed as inhibition of cell proliferation after 72 hrs by CelltiterGlo assay; type: cell-based
[4] = biological target: Epidermal growth factor receptor (Homo sapiens) (UniProt P00533); assay: Inhibition of EGFR (unknown origin) expressed in BaF3 cells assessed as inhibition of cell proliferation after 72 hrs by CelltiterGlo assay; type: cell-based
[5] = biological target: Tyrosine-protein kinase JAK1 (Homo sapiens) (UniProt P23458); assay: Inhibition of JAK1 (unknown origin) expressed in BaF3 cells assessed as inhibition of cell proliferation after 72 hrs by CelltiterGlo assay; type: cell-based
[6] = biological target: Tyrosine-protein kinase JAK2 (Homo sapiens) (UniProt O60674); assay: Inhibition of JAK2 (unknown origin) expressed in BaF3 cells assessed as inhibition of cell proliferation after 72 hrs by CelltiterGlo assay; type: cell-based
[7] = Antiproliferative activity against human U937 cells after 72 hrs by CelltiterGlo assay; type: functional; conditions: U-937, 72 h
[8] = AUC (0 to t) in Sprague-Dawley rat at 1 mg/kg, iv; type: ADME, organism-based; conditions: in vivo
[9] = Clearance in Sprague-Dawley rat at 1 mg/kg, iv; type: ADME, organism-based; conditions: in vivo
[10] = Mean residence time (0 to infinity) in Sprague-Dawley rat at 1 mg/kg, iv; type: ADME, organism-based; conditions: in vivo
[11] = Tmax in Sprague-Dawley rat at 10 mg/kg, po; type: ADME, organism-based; conditions: in vivo
[12] = Cmax in Sprague-Dawley rat at 10 mg/kg, po; type: ADME, organism-based; design: dose 10 mg/kg, route oral; conditions: in vivo
[13] = AUC(0 to t) in Sprague-Dawley rat at 10 mg/kg, po; type: ADME, organism-based; conditions: in vivo
[14] = AUC(0 to infinity) in Sprague-Dawley rat at 10 mg/kg, po; type: ADME, organism-based; design: dose 10 mg/kg, route oral, time infinity; conditions: in vivo
[15] = Oral bioavailability in Sprague-Dawley rat at 10 mg/kg; type: ADME, organism-based; conditions: in vivo
MV4-11 [16] = assay: Antitumor activity against human MV4-11 cells xenografted in nu/nu mouse assessed as tumor weight at 25 mg/kg/day administered via oral gavage measured after 22 days of treatment (reference value: 2.5 g); type: functional
[17] = test system: Receptor-type tyrosine-protein kinase FLT3 (Homo sapiens), P36888 [UNDEFINED MUTATION]; assay: Inhibition of FLT3 ITD mutant (unknown origin) expressed in BaF3 cells assessed as inhibition of cell proliferation after 72 hrs by CelltiterGlo assay; type: cell-based
[18] = biological target: Receptor tyrosine-protein kinase erbB-3 (Homo sapiens) (UniProt P21860); assay: Inhibition of ERBB3 (unknown origin) assessed as remaining activity at 1 uM relative to control
Outline: (§1)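 KinomeScan competitive binding panel of 468 kinases. Compound tested at a single 1 µM concentration. Read-out is percent of kinase activity remaining relative to a DMSO control.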

[19] = biological target: Tyrosine-protein kinase HCK (Homo sapiens) (UniProt P08631); assay: Inhibition of HCK (unknown origin) assessed as remaining activity at 1 uM relative to control; outline: as §1
[20] = biological target: Tyrosine-protein kinase Lck (Homo sapiens) (UniProt P06239); assay: Inhibition of LCK (unknown origin) assessed as remaining activity at 1 uM relative to control
Outline: (§2)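 KinomeScan competition binding panel of 468 kinases, with the compound tested at 1 µM. Each kinase's result is reported as percent activity remaining relative to a DMSO control.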

[21] = biological target: Proto-oncogene tyrosine-protein kinase receptor Ret (Homo sapiens) (UniProt P07949); assay: Inhibition of RET (unknown origin) assessed as remaining activity at 1 uM relative to control; outline: as §2
[22] = biological target: Tyrosine-protein kinase Srms (Homo sapiens) (UniProt Q9H3Y6); assay: Inhibition of SRMS (unknown origin) assessed as remaining activity at 1 uM relative to control; outline: as §2
[23] = biological target: T1, Mast/stem cell growth factor receptor Kit; assay: Inhibition of c-KIT (unknown origin) by ADP-Glo assay
Outline: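 Biochemical activity assay in ADP-Glo format using purified c-KIT kinase protein. It was run to confirm the binding-panel findings.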

[24] = Cell cycle arrest in human MOLM14 cells assessed as accumulation at G0/G1 phase at 0.03 to 1 uM after 24 hrs by flow cytometry; type: functional, cell-based; conditions: MOLM-14
MV4-11 [25] = assay: Induction of apoptosis in human MV4-11 cells assessed as cleaved PARP level at 0.03 to 1 uM after 48 hrs by immunoblot analysis; type: functional, cell-based
MV4-11 [26] = assay: Induction of apoptosis in human MV4-11 cells assessed as cleaved caspase-3 level at 0.03 to 1 uM after 48 hrs by immunoblot analysis; type: functional, cell-based
MOLM-14 = assay: Induction of apoptosis in human MOLM14 cells assessed as cleaved PARP level at 0.03 to 1 uM after 24 hrs by immunoblot analysis; type: functional, cell-based
MOLM-13 [27] = assay: Induction of apoptosis in human MOLM13 cells assessed as cleaved PARP level at 0.03 to 1 uM after 12 hrs by immunoblot analysis; type: functional, cell-based
MOLM-13 [28] = assay: Induction of apoptosis in human MOLM13 cells assessed as cleaved caspase-3 level at 0.03 to 1 uM after 12 hrs by immunoblot analysis; type: functional, cell-based
[29] = test system: Receptor-type tyrosine-protein kinase FLT3 (Homo sapiens), P36888 [UNDEFINED MUTATION]; conditions: BaF3
[30] = test system: Receptor-type tyrosine-protein kinase FLT3 (Homo sapiens), P36888 [UNDEFINED MUTATION]; conditions: BaF3; remark: listed apart in the source
[31] = test system: Receptor-type tyrosine-protein kinase FLT3 (Homo sapiens), P36888 [D835H]; conditions: BaF3
[32] = biological target: Receptor-type tyrosine-protein kinase FLT3 (Homo sapiens) (UniProt P36888); conditions: MOLM-13, 0.03 to 3 uM
[33] = biological target: Receptor-type tyrosine-protein kinase FLT3 (Homo sapiens) (UniProt P36888); conditions: MV4-11, 0.03 to 3 uM
[34] = biological target: Receptor-type tyrosine-protein kinase FLT3 (Homo sapiens) (UniProt P36888); conditions: MOLM-14, 0.03 to 3 uM
[35] = biological target: Receptor-type tyrosine-protein kinase FLT3 (Homo sapiens) (UniProt P36888); conditions: MV4-11, 0.03 to 3 uM; remark: listed apart in the source
[36] = biological target: Receptor-type tyrosine-protein kinase FLT3 (Homo sapiens) (UniProt P36888); conditions: MOLM-14, 0.03 to 3 uM; remark: listed apart in the source
[37] = biological target: Receptor-type tyrosine-protein kinase FLT3 (Homo sapiens) (UniProt P36888); conditions: MOLM-13, 0.03 to 3 uM; remark: listed apart in the source

T1 sequence (P10721 whole entry): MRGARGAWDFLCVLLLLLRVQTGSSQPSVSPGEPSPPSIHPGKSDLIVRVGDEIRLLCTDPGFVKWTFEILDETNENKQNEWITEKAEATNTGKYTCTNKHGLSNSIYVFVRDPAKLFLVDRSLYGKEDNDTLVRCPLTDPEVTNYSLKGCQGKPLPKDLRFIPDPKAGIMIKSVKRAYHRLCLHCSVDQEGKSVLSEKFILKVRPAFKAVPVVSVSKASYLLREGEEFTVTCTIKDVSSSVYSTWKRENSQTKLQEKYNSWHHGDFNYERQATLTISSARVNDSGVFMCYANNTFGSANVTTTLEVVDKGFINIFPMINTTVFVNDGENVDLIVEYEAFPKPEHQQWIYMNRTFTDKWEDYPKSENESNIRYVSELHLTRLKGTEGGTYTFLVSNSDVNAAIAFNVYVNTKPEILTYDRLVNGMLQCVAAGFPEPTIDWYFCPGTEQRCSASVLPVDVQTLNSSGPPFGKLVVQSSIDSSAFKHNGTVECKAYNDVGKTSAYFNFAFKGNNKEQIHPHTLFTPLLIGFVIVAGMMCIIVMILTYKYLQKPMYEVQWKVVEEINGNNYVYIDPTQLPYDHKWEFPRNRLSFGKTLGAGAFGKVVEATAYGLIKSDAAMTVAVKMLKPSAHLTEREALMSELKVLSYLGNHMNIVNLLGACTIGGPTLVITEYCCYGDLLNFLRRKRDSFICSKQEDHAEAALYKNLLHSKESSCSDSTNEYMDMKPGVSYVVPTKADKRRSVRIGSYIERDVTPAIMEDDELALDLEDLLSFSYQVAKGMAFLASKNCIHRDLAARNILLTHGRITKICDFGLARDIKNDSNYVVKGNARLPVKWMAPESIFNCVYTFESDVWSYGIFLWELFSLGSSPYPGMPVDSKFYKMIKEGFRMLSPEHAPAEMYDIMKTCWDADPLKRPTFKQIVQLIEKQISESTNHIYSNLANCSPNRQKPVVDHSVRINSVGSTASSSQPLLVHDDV
Tyrosine-protein kinase Lck (Homo sapiens), sequence (P06239 2-509 limits assumed): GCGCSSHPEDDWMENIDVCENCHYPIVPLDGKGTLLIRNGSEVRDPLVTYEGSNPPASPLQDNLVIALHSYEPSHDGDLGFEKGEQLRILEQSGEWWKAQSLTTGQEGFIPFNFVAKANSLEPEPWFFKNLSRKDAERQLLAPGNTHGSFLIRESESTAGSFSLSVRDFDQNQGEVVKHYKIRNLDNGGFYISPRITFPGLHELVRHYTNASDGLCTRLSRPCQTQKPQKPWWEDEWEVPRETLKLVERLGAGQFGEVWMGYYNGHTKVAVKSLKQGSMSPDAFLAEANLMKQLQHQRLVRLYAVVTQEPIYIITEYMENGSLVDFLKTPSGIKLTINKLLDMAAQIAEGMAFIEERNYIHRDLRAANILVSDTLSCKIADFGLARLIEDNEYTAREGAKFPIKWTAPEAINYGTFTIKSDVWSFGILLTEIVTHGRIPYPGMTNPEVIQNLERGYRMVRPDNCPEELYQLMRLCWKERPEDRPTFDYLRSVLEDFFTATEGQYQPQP
Tyrosine-protein kinase JAK1 (Homo sapiens), sequence (P23458 whole entry): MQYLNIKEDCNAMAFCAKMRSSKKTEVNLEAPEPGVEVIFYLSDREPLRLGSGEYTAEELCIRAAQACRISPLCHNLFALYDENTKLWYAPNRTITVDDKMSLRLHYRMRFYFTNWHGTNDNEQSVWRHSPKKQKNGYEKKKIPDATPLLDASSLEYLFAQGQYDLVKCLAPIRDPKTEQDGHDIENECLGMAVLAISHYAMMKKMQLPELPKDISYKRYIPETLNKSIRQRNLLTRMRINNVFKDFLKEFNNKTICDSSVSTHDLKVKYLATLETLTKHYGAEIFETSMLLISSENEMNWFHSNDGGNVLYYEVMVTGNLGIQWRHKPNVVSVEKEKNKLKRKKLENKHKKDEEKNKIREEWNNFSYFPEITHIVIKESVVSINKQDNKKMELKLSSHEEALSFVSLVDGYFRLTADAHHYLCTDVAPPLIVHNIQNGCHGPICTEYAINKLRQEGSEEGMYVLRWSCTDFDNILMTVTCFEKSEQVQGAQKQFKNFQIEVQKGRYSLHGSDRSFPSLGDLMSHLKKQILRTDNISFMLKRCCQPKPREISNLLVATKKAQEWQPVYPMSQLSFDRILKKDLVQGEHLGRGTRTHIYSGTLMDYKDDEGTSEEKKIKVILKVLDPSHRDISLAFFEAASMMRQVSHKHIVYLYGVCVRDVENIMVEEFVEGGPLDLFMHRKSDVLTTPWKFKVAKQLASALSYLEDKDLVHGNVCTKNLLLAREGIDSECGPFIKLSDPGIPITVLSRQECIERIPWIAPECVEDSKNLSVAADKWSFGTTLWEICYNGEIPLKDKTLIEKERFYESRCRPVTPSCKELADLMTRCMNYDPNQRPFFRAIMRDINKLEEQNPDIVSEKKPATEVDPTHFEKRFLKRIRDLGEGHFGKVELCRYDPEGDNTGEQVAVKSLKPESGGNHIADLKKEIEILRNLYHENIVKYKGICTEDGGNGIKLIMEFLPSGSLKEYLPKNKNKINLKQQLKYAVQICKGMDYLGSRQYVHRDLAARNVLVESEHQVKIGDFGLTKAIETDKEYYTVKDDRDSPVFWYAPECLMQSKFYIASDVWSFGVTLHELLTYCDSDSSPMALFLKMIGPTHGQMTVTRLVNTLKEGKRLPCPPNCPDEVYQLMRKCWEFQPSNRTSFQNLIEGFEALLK
Tyrosine-protein kinase JAK2 (Homo sapiens), sequence (O60674 whole entry): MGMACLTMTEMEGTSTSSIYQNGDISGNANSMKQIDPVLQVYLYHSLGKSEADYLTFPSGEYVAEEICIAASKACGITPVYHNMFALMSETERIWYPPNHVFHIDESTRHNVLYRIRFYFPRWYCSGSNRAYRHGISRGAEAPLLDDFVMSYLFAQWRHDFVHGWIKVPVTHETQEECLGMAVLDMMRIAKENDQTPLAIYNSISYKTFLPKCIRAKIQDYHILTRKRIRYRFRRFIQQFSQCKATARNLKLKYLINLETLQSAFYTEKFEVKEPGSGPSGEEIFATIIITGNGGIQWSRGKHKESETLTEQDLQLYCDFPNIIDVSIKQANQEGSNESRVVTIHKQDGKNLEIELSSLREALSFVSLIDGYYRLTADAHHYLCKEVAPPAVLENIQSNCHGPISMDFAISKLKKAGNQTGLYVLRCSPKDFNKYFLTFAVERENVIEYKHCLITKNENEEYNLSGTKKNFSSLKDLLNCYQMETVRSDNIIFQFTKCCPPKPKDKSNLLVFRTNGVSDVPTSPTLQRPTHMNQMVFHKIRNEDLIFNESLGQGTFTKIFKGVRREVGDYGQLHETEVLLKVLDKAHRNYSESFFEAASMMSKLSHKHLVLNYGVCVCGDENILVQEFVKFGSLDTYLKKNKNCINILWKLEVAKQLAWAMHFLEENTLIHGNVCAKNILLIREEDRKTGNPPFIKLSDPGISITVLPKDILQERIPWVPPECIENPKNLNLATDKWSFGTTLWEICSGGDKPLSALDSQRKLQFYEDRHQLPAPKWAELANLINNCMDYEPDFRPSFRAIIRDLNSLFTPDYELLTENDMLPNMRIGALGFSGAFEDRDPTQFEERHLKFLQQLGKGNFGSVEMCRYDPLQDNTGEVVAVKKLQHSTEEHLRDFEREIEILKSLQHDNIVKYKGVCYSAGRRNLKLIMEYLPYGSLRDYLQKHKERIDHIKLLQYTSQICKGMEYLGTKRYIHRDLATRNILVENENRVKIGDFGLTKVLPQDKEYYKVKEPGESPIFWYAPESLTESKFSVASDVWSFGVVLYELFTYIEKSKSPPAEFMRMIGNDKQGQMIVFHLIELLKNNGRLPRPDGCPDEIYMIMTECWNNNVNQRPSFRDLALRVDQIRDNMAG
Receptor tyrosine-protein kinase erbB-3 (Homo sapiens), sequence (P21860 whole entry): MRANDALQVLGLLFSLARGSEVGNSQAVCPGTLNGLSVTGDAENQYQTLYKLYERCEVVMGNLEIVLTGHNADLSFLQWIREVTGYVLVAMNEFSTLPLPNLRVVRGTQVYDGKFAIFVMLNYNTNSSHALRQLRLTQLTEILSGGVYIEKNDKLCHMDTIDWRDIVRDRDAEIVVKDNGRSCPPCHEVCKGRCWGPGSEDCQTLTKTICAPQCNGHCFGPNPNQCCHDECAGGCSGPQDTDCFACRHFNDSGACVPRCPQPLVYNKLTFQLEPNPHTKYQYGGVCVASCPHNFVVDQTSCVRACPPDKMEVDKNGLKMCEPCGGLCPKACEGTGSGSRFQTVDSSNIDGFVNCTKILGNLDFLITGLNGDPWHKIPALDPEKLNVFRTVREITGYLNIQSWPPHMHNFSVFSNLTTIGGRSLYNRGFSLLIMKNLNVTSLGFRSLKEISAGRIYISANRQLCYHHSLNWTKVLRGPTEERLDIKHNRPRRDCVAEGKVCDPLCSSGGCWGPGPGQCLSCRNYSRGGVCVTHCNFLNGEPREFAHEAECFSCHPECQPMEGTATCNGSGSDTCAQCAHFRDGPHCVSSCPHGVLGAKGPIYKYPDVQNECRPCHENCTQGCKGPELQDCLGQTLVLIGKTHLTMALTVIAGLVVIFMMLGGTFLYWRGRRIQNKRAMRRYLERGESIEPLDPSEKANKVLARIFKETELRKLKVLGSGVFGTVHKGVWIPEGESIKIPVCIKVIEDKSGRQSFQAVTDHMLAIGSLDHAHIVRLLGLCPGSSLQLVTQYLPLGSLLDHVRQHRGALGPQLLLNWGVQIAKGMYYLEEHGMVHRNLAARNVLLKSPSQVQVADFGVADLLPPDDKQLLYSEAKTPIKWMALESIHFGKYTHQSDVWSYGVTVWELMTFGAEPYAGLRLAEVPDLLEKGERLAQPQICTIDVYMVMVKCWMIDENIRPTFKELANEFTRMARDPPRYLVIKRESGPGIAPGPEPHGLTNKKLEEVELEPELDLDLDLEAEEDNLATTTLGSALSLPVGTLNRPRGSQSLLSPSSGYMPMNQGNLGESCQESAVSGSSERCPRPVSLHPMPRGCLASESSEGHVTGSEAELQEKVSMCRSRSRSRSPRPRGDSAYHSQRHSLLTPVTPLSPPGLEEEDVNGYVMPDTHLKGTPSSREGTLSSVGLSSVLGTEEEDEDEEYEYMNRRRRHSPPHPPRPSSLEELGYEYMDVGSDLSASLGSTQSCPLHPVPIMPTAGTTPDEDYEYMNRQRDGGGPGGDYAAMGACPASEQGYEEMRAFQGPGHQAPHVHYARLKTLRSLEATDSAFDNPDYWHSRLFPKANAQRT

## CN(C)CC(=O)N1CCC[C@@H](n2nc(-c3ccc(Oc4ccccc4)cc3)c3c(N)ncnc32)C1
[1]
  GI50: 0.94 µM
[2]
  GI50: 1.9 µM
[3]
  GI50: 2.2 µM
[4]
  GI50: 1.8 µM
[5]
  GI50: 3.8 µM
[6]
  GI50: 0.3 µM
[7]
  GI50: 9.7 µM
[8]
  AUC(0-t): 607 ng·h/mL
[9]
  clearance: 26.9 mL/min/kg
[10]
  MRT inf: 1.15 h
[11]
  Tmax: 1.67 h
[12]
  Cmax: 458 ng/mL
[13]
  AUC(0-t): 1830 ng·h/mL
[14]
  AUCinf: 1880 ng·h/mL
[15]
  bioavailability: 30.4%
MV4-11 [16]
  Activity: 0.94 g
[17]
  GI50: 0.011 µM
[18]
  Activity: 0.05%
[19]
  Activity: 0.5%
[20]
  Activity: 0%
[21]
  Activity: 0.4%
[22]
  Activity: 0%
[23]
  IC50: 0.559 µM
[24]
  Activity: Active
MV4-11 [25]
  Activity: Active
MV4-11 [26]
  Activity: Active
MOLM-14
  Activity: Active
MOLM-13 [27]
  Activity: Active
MOLM-13 [28]
  Activity: Active
[29]
  GI50: 0.17 µM
[30]
  GI50: 0.22 µM
[31]
  GI50: 0.004 µM
[32]
  inhibition: Active
[33]
  inhibition: Active
[34]
  inhibition: Active
[35]
  inhibition: Active
[36]
  inhibition: Active
[37]
  inhibition: Active
